IC50, IS and CC50 data for twelve compounds are collected here from ChEMBL document CHEMBL1140401, “Synthesis and pharmacological evaluation of Tic-hydantoin derivatives as selective sigma1 ligands. Part 2” (Bioorg Med Chem Lett, 2005).

Where only a bound is given, the exact number is not on record here.

The target in assay [1] is Sigma 2 receptor. Kind of assay: Inhibitory activity against opioid sigma 2 receptor in rat cerebral cortex using [3H]DTG (+300 nM (+)pentazocine) as radio ligand at pH 7.5 for 120 min at 22 degree C. It is filed as tissue-based.
In assay [2] the target is Sigma non-opioid intracellular receptor 1 (Cavia porcellus) (UniProt Q60492). Briefly: Selectivity index against opioid receptor sigma 1 versus cytotoxicity to that of inhibitory concentration.
Assay [3] deals with MRC5. Kind of assay: Cytotoxicity against a human diploid embryonic lung cell line (MRC-5 cells) using the colorimetric MTT assay. Format: functional. Summed up: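 MRC-5 human embryonic lung cells were exposed to the compounds, and viability was read by colorimetric MTT assay. The read-out is the CC50.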
In general terms: Tetrazolium assays rely on reduction of a dye to a coloured formazan, in cell work by metabolically active cells.

Sigma non-opioid intracellular receptor 1 (Cavia porcellus), sequence (Q60492 whole entry, looked up): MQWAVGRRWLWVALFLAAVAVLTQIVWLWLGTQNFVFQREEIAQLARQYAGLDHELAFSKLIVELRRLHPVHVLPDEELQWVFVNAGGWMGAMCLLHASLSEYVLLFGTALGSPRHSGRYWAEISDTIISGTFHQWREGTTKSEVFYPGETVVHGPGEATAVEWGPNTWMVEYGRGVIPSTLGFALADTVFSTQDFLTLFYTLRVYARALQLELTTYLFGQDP

As to `CN(CCCN1C(=O)[C@@H]2Cc3ccccc3CN2C1=O)CCc1ccccc1`, the IC50 (usually the concentration that inhibits the measured activity by half) in assay [1] turned out to be 0.021 µM.

In turn, `CN(CCCCCN1C(=O)[C@@H]2Cc3ccccc3CN2C1=O)Cc1ccccc1` yielded a concentration for half-maximal inhibition (IC50) in assay [1] of 0.081 µM. In assay [2], the IS was found to be 20200. Moreover, the midpoint of cytotoxicity in assay [3], the CC50, lay at 101 µM.

`CN(CCN1C(=O)[C@@H]2Cc3ccccc3CN2C1=O)Cc1ccccc1`: it took 0.972 µM to reach half-maximal inhibition in assay [1] (IC50). Besides, the IS in assay [2] came out at 23800. Further, the 50% cytotoxic concentration (CC50) (commonly the concentration that lowers cell viability or growth by half) in assay [3] worked out at 107 µM.

On to `O=C1[C@@H]2Cc3ccccc3CN2C(=O)N1CCCNCCCCc1ccccc1`, for which, in assay [2], the IS was 2950. For the same compound, the 50% cytotoxic concentration (CC50) in assay [3] is 31 µM.

Take `CN(CCCCN1C(=O)[C@@H]2Cc3ccccc3CN2C1=O)Cc1ccccc1`: the half-inhibitory concentration (IC50) in assay [1] was > 0.1 µM.

Turning to `CN(CCCc1ccccc1)CCN1C(=O)[C@@H]2Cc3ccccc3CN2C1=O`, the IS in assay [2] came to 10000. The CC50 in assay [3] is 136 µM.

`CN(CCCN1C(=O)[C@@H]2Cc3ccccc3CN2C1=O)Cc1ccccc1`: the midpoint of inhibition in assay [1], the IC50, lay at 0.502 µM. The compound also displayed a CC50 in assay [3] of 196 µM.

As to `O=C1[C@@H]2Cc3ccccc3CN2C(=O)N1CCN1CCCCC1`, in assay [1], the IC50 is > 1 µM.

With `CN(CCCCCc1ccccc1)CCN1C(=O)[C@@H]2Cc3ccccc3CN2C1=O`, the concentration for half-maximal inhibition (IC50) in assay [1] was > 1 µM.

In turn, `CN(CCCCN1C(=O)[C@@H]2Cc3ccccc3CN2C1=O)CCc1ccccc1` showed an IS in assay [2] of 10700. The 50% cytotoxic concentration (CC50) in assay [3] amounted to 106 µM.

Take `CN(CCCCc1ccccc1)CCN1C(=O)[C@@H]2Cc3ccccc3CN2C1=O`: it took 0.358 µM to reach half-maximal inhibition in assay [1] (IC50).

Turning to `O=C1[C@@H]2Cc3ccccc3CN2C(=O)N1CCCNCc1ccccc1`, the IC50 in assay [1] was > 1 µM.
